How the values were obtained:
Conditions in all cases: in vivo
Mus musculus [1] = species on record: Mus musculus; test: Distribution of compound in lungs tissue of mice after 24 hr injection time was determined; type: ADME, organism-based, Lung
Method in brief: (§1)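 Healthy athymic nude mice (balb/c nu/nu, 20–25 g, both sexes) received 50–400 KBq radioiodinated bisphosphonate in 100 µL phosphate buffer pH 6–7 by tail-vein injection. Three animals were sacrificed per time point. Tissues were excised, weighed and gamma-counted. Values are % injected dose per gram tissue, mean ± 1 SD, n = 3.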

Mus musculus [2] = species on record: Mus musculus; test: Distribution of compound in skull tissue of mice after 24 hr injection time was determined; type: ADME, organism-based; method in brief: as §1
Mus musculus [3] = species on record: Mus musculus; test: Distribution of compound in kidneys tissue of mice after 24 hr injection time was determined; type: ADME, organism-based, Kidney; method in brief: as §1
Mus musculus [4] = species on record: Mus musculus; test: Distribution of compound in liver tissue of mice after 24 hr injection time was determined; type: ADME, organism-based; method in brief: as §1
Mus musculus [5] = species on record: Mus musculus; test: Distribution of compound in heart tissue of mice after 24 hr injection time was determined; type: ADME, organism-based; method in brief: as §1
Mus musculus [6] = species on record: Mus musculus; test: Distribution of compound in intestine tissue of mice after 24 hr injection time was determined; type: ADME, organism-based; method in brief: as §1
Mus musculus [7] = species on record: Mus musculus; test: Distribution of compound in spleen tissue of mice after 24 hr injection time was determined; type: ADME, organism-based; method in brief: as §1
Mus musculus [8] = species on record: Mus musculus; test: Distribution of compound in stomach tissue of mice after 24 hr injection time was determined; type: ADME, organism-based; method in brief: as §1
Mus musculus [9] = species on record: Mus musculus; test: Distribution of compound in thyroid tissue of mice after 24 h injection time was determined; type: ADME, organism-based, Thyroid gland
Method in brief: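 Healthy athymic nude balb/c nu/nu mice (20–25 g) received 50–400 KBq radioiodinated bisphosphonate in 100 μL phosphate buffer, pH 6–7, by tail-vein injection. Three animals were sacrificed per time point. Thyroid-containing tissue was excised, weighed and gamma-counted. Values are % of injected dose, mean ± 1 SD of three mice.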

Mus musculus [10] = species on record: Mus musculus; test: Distribution of compound in blood tissue of mice after 24 hr injection time was determined; type: ADME, organism-based; method in brief: as §1
Mus musculus [11] = species on record: Mus musculus; test: Distribution of compound in femur tissue of mice after 24 hr injection time was determined; type: ADME, organism-based; method in brief: as §1

- Injected (Mus musculus [1]): 0.21%
- Injected (Mus musculus [2]): 10.36%
- Injected (Mus musculus [3]): 0.85%
- Injected (Mus musculus [4]): 0.35%
- Injected (Mus musculus [5]): 0.06%
- Injected (Mus musculus [6]): 0.05%
- Injected (Mus musculus [7]): 0.17%
- Injected (Mus musculus [8]): 0.04%
- Injected (Mus musculus [9]): 0.02%
- Injected (Mus musculus [10]): 0.02%
- Injected (Mus musculus [11]): 8.84%
SMILES: O=P(O)(O)C(CCc1cccc(I)c1)P(=O)(O)O

From ChEMBL document CHEMBL1145833, “Studies on the synthesis and biological properties of non-carrier-added [(125)I and (131)I]-labeled arylalkylidenebisphosphonates: potent bone-seekers for diagnosis and therapy of malignant osseous lesions” (J Med Chem, 2003)
